Experimental findings from ChEMBL document CHEMBL4400509, “Conversion of Quinazoline Modulators from Inhibitors to Activators of β-Glucocerebrosidase” (J Med Chem, 2019) are described below.

Activity calls are given as the source filed them. No cut-off for these calls is given here. Where only a bound is given, the exact number is not on record here.

Assay [1] deals with T1, Lysosomal acid glucosylceramidase (Homo sapiens, UniProt P04062).
T1 sequence (P04062 whole entry): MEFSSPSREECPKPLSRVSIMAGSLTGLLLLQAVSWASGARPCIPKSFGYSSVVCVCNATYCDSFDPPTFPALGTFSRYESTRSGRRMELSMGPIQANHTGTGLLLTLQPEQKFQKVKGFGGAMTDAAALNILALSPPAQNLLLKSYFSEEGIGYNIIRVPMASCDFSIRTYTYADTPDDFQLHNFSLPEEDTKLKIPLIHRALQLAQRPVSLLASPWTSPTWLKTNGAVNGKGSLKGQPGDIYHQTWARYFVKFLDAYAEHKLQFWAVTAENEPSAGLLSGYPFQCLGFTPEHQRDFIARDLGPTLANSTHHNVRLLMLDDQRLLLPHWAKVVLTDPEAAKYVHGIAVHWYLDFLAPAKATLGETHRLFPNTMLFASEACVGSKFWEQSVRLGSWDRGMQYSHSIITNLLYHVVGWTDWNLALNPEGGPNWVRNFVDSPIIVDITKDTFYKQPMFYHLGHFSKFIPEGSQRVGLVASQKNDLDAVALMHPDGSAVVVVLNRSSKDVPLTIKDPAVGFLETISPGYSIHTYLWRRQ
The assay is described as follows: Activation of wild type recombinant human lysosomal beta-glucocerebrosidase using 4-methylumbelliferyl-beta-D-glucopyranoside as substrate preincubated for 5 mins followed by substrate addition and measured after 30 mins by fluorescence assay. The method, boiled down:
(§1)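 Recombinant wild-type human GCase (velaglucerase alfa), 7.5 nM final, in 50 mM citric acid/176 mM K2HPO4/0.01% Tween-20, pH 5.9. Enzyme was preincubated 5 min at room temperature with compound (12-point series, 48 nM–100 μM final). 4MU-β-Glc (1.5 mM final) was added, and the reaction ran 30 min at 37 °C. It was stopped with 1 M NaOH/1 M glycine, pH 10, and read at ex 365/em 440 nm. Triplicate, mean.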

Assay [2] deals with T2, Lysosomal acid glucosylceramidase (Homo sapiens) (UniProt P04062).
T2 sequence (whole entry): T1 sequence (P04062 whole entry)
In words: Activation of wild type recombinant human lysosomal beta-glucocerebrosidase at 0.048 to 100 uM using 4-methylumbelliferyl-beta-D-glucopyranoside as substrate preincubated for 5 mins followed by substrate addition and measured after 30 mins by fluorescence assay relative to control. The method, boiled down:
as §1

The target of assay [3] is T1, Lysosomal acid glucosylceramidase. In words: Inhibition of wild type recombinant human lysosomal beta-glucocerebrosidase using 4-methylumbelliferyl-beta-D-glucopyranoside as substrate preincubated for 5 mins followed by substrate addition and measured after 30 mins by fluorescence assay.
The species entered for assay [4] is Homo sapiens. In words: Induction of post-ER GCase activity in fibroblast cells harboring N370S/84GG double mutant derived from Gaucher's disease patient at 25 uM using PFB-FDGlu as substrate preincubated for 3 days followed by substrate addition and measured after 1 hr for every 20 mins in presence of bafilomycin by fluorescence assay. Type of assay: cell-based.

In assay [5] the test system is Fibroblast. The assay is described as follows: Induction of post-ER GCase level in fibroblast cells harboring N370S/84GG double mutant derived from Gaucher's disease patient at 25 uM by immunoblotting analysis. Type of assay: functional, cell-based. Conditions: Homo sapiens. The method, boiled down: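 N370S/84GG patient fibroblasts, compound-treated 3 days (DMSO 0.1% v/v vehicle) and lysed in 1% Triton X-100. Lysates were left undigested or digested with Endo H or PNGase F. They were then immunoblotted for GCase with GAPDH as loading control, and post-ER form was taken as Endo H-resistant band. n = 4.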

As for `CN(c1nc(-c2cccnc2)nc2ccccc12)C1CCCC1`, in assay [1] (read-out: AC50), the AC50 came out at 6.36 µM. Further, in assay [2], the Emax worked out at 149%.
`CN(Cc1nc2ccccc2o1)c1nc(-c2cccnc2)nc2ccccc12`: the AC50 in assay [1] (read-out: AC50) amounted to 16.1 µM. In addition, the Emax in assay [2] amounted to 643%.
As to `CN(CCCOc1ccccc1)c1nc(-c2cccnc2)nc2ccccc12`, in assay [1] (read-out: AC50), the AC50 was 6.16 µM. The Emax in assay [2] was 208%.
Consider `CC(CNc1nc(-c2cccnc2)nc2ccccc12)Oc1ccccc1` (configuration not stated), for which the IC50 in assay [3] was determined as 4.24 µM.
Take `c1ccc(O[C@H]2CCCN(c3nc(-c4cccnc4)nc4ccccc34)C2)cc1`: in assay [1] (read-out: AC50), the AC50 stood at 4.75 µM. Besides, the Emax in assay [2] worked out at 237%.
With `c1ccc(O[C@@H]2CCCN(c3nc(-c4cccnc4)nc4ccccc34)C2)cc1`, in assay [1] (read-out: AC50), the AC50 came to 3.65 µM. In assay [2], the Emax was found to be 302%.
`CN(Cc1ccc2nsnc2c1)c1nc(-c2cccnc2)nc2ccccc12`: the AC50 in assay [1] (read-out: AC50) is 1.84 µM. Also, the Emax in assay [2] is 337%.
In the case of `c1ccc(COCCNc2nc(-c3cccnc3)nc3ccccc23)cc1`, the half-maximal inhibitory concentration (IC50) in assay [3] is 7.3 µM.
For the compound `CN(CCc1ccccc1)c1nc(-c2cccnc2)nc2ccccc12`, the AC50 in assay [1] (read-out: AC50) was 1.39 µM. Also, the Emax in assay [2] worked out at 126%.
For `c1cncc(-c2nc(N3CCc4c([nH]c5ccccc45)C3)c3ccccc3n2)c1` the same measures were 4.27 µM and 175%.
As for `c1cncc(-c2nc(N3CCCOCC3)c3ccccc3n2)c1`, the AC50 in assay [1] (read-out: AC50) was determined as 44.1 µM. Further, the Emax in assay [2] is 423%.
As to `CN(CCOc1ccccc1)c1nc(-c2cncnc2)nc2ccccc12`, the AC50 in assay [1] (read-out: AC50) is 0.89 µM. For the same compound, the Emax in assay [2] is 634%.
With `CN(Cc1nc2ccccc2[nH]1)c1nc(-c2cccnc2)nc2ccccc12`, the AC50 in assay [1] (read-out: AC50) came to 7.92 µM. Besides, the Emax in assay [2] was found to be 197%.
Regarding `CN(c1nc(-c2cccnc2)nc2ccccc12)C1CCCCCCC1`, the IC50 in assay [3] was 8.38 µM.
For the compound `CCN(CCOc1ccccc1)c1nc(-c2cccnc2)nc2ccccc12`, the AC50 in assay [1] (read-out: AC50) worked out at 5.38 µM. Further, the Emax in assay [2] is 478%.
Regarding `CN(c1nc(-c2cccnc2)nc2ccccc12)[C@@H]1CCc2ccccc2C1`, in assay [3], the IC50 stood at 5.87 µM.
As to `CN(CCOc1ccccc1)c1nc(-c2ccncc2)nc2ccccc12`, the AC50 in assay [1] (read-out: AC50) was found to be 2.89 µM. The Emax in assay [2] amounted to 690%.
For `c1ccc(CC2CCCCN2c2nc(-c3cccnc3)nc3ccccc23)cc1` (configuration not stated) the same measures were 4.47 µM and 364%.
Regarding `CN(CCOc1ccccc1)c1nc(-c2ccccc2)nc2ccccc12`, the AC50 result in assay [1] is given as “Not Active”. Further, the Emax entry in assay [2] is “inactive”.
Consider `c1ccc(C2CCCN(c3nc(-c4cccnc4)nc4ccccc34)C2)cc1` (configuration not stated), for which, in assay [1] (read-out: AC50), the AC50 is 4.66 µM. In addition, the Emax in assay [2] amounted to 130%.
For `CN(CCOc1ccccc1)c1nc(-c2cccnc2)nc2ccccc12` the same measures were 2.3 to 3.55 µM and 552 to 761%.
Consider `c1ccc(OCCCNc2nc(-c3cccnc3)nc3ccccc23)cc1`, for which, in assay [3], the IC50 came out at 2.54 µM.
Consider `OC[C@H]1CNC[C@@H](O)[C@@H]1O`, for which the result in assay [4] and in assay [5] was inactive.
For `CC(CN(C)c1nc(-c2cccnc2)nc2ccccc12)Oc1ccccc1` (configuration not stated), the AC50 in assay [1] (read-out: AC50) came out at 8.97 µM. Besides, in assay [2], the Emax was 390%.
For `CN(Cc1ccc2c(c1)OCO2)c1nc(-c2cccnc2)nc2ccccc12` the same measures were 1.63 µM and 160%.
`CN(CCOc1ccccc1)c1nc(-c2cccs2)nc2ccccc12`: in assay [1], the AC50 result is reported as “Not Active”. Moreover, in assay [2], the Emax result was “inactive”.
With `CN(CCOCc1ccccc1)c1nc(-c2cccnc2)nc2ccccc12`, the AC50 in assay [1] (read-out: AC50) amounted to 16.9 µM. Also, in assay [2], the Emax turned out to be 394%.
With `CN(c1nc(-c2cccnc2)nc2ccccc12)[C@H]1CCc2ccccc2C1`, the IC50 in assay [3] was found to be 0.43 µM.
Take `CC(COc1ccccc1)Nc1nc(-c2cccnc2)nc2ccccc12` (configuration not stated): in assay [3], the IC50 turned out to be 1.88 µM.
Turning to `c1ccc(OCCNc2nc(-c3cccnc3)nc3ccccc23)cc1`, in assay [1] (read-out: AC50), the AC50 worked out at 1.56 µM. Moreover, the Emax in assay [2] was 140%.
`CN(c1nc(-c2cccnc2)nc2ccccc12)C1CCCCC1`: the AC50 in assay [1] (read-out: AC50) turned out to be 2.36 µM. Besides, the Emax in assay [2] was 137%.
With `c1ccc(OCCN(CC2CC2)c2nc(-c3cccnc3)nc3ccccc23)cc1`, the AC50 entry in assay [1] is given as “Not Active”. The Emax entry in assay [2] was “inactive”.
Regarding `CN1Cc2ccc(CN(C)c3nc(-c4cccnc4)nc4ccccc34)cc2C1`, the AC50 in assay [1] (read-out: AC50) came out at 14.9 µM. Further, the Emax in assay [2] was 428%.
As for `CC(COc1ccccc1)N(C)c1nc(-c2cccnc2)nc2ccccc12` (configuration not stated), the AC50 in assay [1] (read-out: AC50) was found to be 7.52 µM. The Emax in assay [2] came to 345%.
Turning to `CN(Cc1ccc2ccccc2c1)c1nc(-c2cccnc2)nc2ccccc12`, the AC50 in assay [1] (read-out: AC50) was determined as 3.8 µM. Also, the Emax in assay [2] turned out to be 155%.
For `CN(CCCCc1ccccc1)c1nc(-c2cccnc2)nc2ccccc12` the same measures were 3.99 µM and 190%.
For `CN(Cc1ccc2c(c1)OCCO2)c1nc(-c2cccnc2)nc2ccccc12` the same measures were 4.88 µM and 488%.
On to `CN(CCOc1ccccc1)c1nc(-c2ccsc2)nc2ccccc12`, for which the AC50 entry in assay [1] is “Not Active”. Also, the Emax result in assay [2] was “inactive”.
In the case of `CN(CCOc1ccccc1)c1nc(-c2ccoc2)nc2ccccc12`, the AC50 in assay [1] (read-out: AC50) worked out at 1.68 µM. In assay [2], the Emax amounted to 145%.
`CN(CCCc1ccccc1)c1nc(-c2cccnc2)nc2ccccc12`: the Emax in assay [2] is 223%.
For `CCCN(CCOc1ccccc1)c1nc(-c2cccnc2)nc2ccccc12`, the AC50 in assay [1] (read-out: AC50) came out at 3.18 µM. Moreover, the Emax in assay [2] came to 132%.
In the case of `c1cncc(-c2nc(N3CCOc4ccccc4C3)c3ccccc3n2)c1`, in assay [1] (read-out: AC50), the AC50 was determined as 9.74 µM. Moreover, in assay [2], the Emax came to 438%.
Regarding `CN(c1nc(-c2cccnc2)nc2ccccc12)C1CCCCCC1`, the IC50 in assay [3] came out at 9.94 µM.
For the compound `CN(Cc1cnc2ccccc2n1)c1nc(-c2cccnc2)nc2ccccc12`, in assay [1] (read-out: AC50), the AC50 amounted to 1.63 µM. Besides, the Emax in assay [2] was found to be 674%.
For the compound `CN(CCOc1ccccc1)c1nc(-c2ccccn2)nc2ccccc12`, in assay [1] (read-out: AC50), the AC50 is greater than 50 µM.
`c1cncc(-c2nc(N3CCc4[nH]c5ccccc5c4C3)c3ccccc3n2)c1`: the AC50 result in assay [1] was “Not Active”. Besides, the Emax result in assay [2] was “inactive”.
Take `c1ccc(OC2CCN(c3nc(-c4cccnc4)nc4ccccc34)C2)cc1` (configuration not stated): in assay [1] (read-out: AC50), the AC50 came to 1.17 µM. For the same compound, the Emax in assay [2] was determined as 276%.
For `CN(CCOc1ccccc1)c1nc(-c2ccco2)nc2ccccc12`, the AC50 in assay [1] (read-out: AC50) was determined as 21.7 µM. Besides, in assay [2], the Emax is 229%.
For `CN(Cc1nc2ccccc2s1)c1nc(-c2cccnc2)nc2ccccc12` the same measures were 6.9 µM and 517%.
Consider `c1ccc(CC2CCCN(c3nc(-c4cccnc4)nc4ccccc34)C2)cc1` (configuration not stated), for which, in assay [1] (read-out: AC50), the AC50 amounted to 5.18 µM. In assay [2], the Emax came to 160%.
Consider `CN(C[C@@H]1COc2ccccc2O1)c1nc(-c2cccnc2)nc2ccccc12`, for which, in assay [1] (read-out: AC50), the half-maximal activity concentration (AC50) turned out to be 2.37 µM. The Emax in assay [2] is 296%.
